For assay [1], the target named is T1, Polyunsaturated fatty acid lipoxygenase ALOX15 (Homo sapiens, UniProt P16050).
T1 sequence (P16050 whole entry): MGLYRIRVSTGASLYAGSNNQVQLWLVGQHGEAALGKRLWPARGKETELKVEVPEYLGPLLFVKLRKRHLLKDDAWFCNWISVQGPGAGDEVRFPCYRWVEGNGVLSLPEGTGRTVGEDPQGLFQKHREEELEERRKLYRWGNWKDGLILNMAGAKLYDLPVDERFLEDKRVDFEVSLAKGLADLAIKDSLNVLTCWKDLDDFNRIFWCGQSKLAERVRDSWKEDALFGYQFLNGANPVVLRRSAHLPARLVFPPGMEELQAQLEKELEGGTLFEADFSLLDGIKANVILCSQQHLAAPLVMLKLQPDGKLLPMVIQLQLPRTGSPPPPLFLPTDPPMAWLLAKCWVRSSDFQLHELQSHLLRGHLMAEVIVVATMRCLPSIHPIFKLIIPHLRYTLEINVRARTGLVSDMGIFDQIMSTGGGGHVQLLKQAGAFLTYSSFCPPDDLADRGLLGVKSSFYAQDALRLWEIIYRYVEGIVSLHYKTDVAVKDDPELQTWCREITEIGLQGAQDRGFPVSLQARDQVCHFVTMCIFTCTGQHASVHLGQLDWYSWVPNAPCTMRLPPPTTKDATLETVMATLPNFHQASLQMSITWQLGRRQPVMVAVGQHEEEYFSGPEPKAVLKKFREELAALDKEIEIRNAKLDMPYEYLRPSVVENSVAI
As to the kind of experiment: Inhibition of recombinant N-terminal His6-tagged human reticulocyte 12/15-lipoxygenase using arachidonic acid as substrate by UV-vis spectrometric analysis.

The target in assay [2] is T2, Polyunsaturated fatty acid lipoxygenase ALOX15 (Mus musculus) (UniProt P39654).
T2 sequence (whole entry): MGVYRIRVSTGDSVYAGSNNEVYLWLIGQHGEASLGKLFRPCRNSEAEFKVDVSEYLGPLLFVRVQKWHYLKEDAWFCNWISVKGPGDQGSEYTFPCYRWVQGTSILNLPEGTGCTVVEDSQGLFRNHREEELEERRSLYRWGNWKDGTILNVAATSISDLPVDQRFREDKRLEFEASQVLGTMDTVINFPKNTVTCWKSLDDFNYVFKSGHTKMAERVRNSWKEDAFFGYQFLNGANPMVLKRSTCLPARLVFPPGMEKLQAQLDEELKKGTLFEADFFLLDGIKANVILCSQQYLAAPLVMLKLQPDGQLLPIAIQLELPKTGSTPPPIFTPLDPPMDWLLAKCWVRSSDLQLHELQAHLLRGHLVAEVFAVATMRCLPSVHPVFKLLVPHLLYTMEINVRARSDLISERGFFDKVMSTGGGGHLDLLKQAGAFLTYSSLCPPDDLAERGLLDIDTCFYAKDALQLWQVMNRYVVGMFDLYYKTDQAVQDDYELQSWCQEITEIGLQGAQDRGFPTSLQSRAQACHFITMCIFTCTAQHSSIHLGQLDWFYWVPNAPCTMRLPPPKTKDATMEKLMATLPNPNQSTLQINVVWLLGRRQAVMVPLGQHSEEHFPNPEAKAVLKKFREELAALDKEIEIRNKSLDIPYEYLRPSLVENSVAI
As to the kind of experiment: Inhibition of 12/15-lipoxygenase in mouse HT22 cells assessed as protection against glutamate-induced cell death at 5 uM after 24 hrs by LDH release assay. The note with it: HT-22. The class given is cell-based. Summed up:
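HT22 mouse hippocampal cells were grown in DMEM with 10% FBS and penicillin/streptomycin, seeded at 1 × 10^4 cells/well and treated 18 h later at 50–70% confluence. Medium was exchanged for fresh medium with 5 mM glutamate plus compound or DMSO (≤0.1% final). Death was scored as percent LDH released to the medium versus the cell extract, background-subtracted.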
Background: Release of lactate dehydrogenase indicates damage to the cell membrane.

Assay [3] concerns the target T3, Prostaglandin G/H synthase 1 (Ovis aries) (UniProt P05979).
T3 sequence (whole entry): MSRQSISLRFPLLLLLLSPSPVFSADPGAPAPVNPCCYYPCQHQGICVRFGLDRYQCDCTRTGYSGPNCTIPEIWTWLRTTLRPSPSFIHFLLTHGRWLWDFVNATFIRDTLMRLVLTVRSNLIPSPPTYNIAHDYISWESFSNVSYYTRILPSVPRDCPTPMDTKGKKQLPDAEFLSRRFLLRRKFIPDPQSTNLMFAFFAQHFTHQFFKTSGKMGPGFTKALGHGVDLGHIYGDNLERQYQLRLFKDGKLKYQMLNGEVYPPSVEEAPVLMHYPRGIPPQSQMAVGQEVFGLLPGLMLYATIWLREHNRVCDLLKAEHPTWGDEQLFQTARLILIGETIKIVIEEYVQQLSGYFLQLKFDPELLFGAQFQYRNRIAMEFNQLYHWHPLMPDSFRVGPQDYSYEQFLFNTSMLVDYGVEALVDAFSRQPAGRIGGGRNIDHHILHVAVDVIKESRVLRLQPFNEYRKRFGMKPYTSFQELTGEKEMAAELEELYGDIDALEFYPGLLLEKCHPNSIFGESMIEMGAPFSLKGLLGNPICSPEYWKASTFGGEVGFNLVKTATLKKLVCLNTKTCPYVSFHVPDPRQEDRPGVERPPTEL
Nature of the assay: Inhibition of ovine COX-1 using arachidonic acid as substrate assessed as consumption of oxygen at 5 uM preincubated for 5 mins followed by substrate addition by oxygen electrode-based assay relative to control. Summed up: (§1)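 COX-1 or COX-2 (2–5 μg) in 0.1 M Tris-HCl pH 8.0 with 5 mM EDTA, 2 mM phenol and 1 μM hematin at 37 °C. Inhibitor was preincubated 5 min, then 100 μM arachidonic acid was added. Oxygen consumption was read on an oxygen electrode, and percent inhibition was calculated against a DMSO control, with indomethacin as positive control.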

For assay [4], the target named is T4, Prostaglandin G/H synthase 2 (Homo sapiens) (UniProt P35354).
T4 sequence (whole entry): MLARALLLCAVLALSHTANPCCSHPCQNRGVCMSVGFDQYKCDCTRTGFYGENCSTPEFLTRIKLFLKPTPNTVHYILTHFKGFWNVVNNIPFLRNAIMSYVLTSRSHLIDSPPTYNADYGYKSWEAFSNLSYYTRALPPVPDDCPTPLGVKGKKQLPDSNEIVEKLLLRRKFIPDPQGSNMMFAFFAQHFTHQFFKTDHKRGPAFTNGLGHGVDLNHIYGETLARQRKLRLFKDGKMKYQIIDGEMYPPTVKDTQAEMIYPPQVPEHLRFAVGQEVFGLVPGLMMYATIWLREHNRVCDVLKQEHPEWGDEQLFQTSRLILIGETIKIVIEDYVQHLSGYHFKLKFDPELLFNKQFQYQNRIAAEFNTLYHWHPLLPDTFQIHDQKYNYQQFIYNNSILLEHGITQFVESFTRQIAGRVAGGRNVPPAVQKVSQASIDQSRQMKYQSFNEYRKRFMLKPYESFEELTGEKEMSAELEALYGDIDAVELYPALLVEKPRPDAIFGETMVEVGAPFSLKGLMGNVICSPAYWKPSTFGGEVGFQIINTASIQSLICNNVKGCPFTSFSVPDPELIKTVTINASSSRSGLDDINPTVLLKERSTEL
Nature of the assay: Inhibition of human COX-2 using arachidonic acid as substrate assessed as consumption of oxygen at 5 uM preincubated for 5 mins followed by substrate addition by oxygen electrode-based assay relative to control. Summed up: as §1

Assay [5] has as its target T5, Polyunsaturated fatty acid 5-lipoxygenase (Homo sapiens, UniProt P09917).
T5 sequence (P09917 whole entry): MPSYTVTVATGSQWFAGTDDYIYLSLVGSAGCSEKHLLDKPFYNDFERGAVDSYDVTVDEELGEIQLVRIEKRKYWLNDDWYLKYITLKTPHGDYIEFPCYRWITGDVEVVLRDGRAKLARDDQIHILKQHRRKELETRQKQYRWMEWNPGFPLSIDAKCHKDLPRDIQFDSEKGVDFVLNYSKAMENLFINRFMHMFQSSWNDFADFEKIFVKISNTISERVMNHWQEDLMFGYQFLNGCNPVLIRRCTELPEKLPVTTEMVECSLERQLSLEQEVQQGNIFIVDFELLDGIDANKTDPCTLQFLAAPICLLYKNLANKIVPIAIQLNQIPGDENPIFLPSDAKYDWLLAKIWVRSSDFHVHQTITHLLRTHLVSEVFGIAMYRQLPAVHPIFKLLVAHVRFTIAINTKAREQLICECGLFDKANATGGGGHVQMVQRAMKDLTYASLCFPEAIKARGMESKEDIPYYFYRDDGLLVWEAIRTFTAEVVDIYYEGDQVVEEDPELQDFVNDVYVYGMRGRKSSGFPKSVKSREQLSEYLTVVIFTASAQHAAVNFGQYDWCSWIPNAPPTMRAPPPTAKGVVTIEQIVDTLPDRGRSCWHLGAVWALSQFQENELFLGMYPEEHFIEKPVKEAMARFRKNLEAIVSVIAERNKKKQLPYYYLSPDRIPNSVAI
As to the kind of experiment: Inhibition of human 5-lipoxygenase using arachidonic acid as substrate by UV-vis spectrometric analysis.

Assay [6] addresses T6, Polyunsaturated fatty acid lipoxygenase ALOX15B (Homo sapiens, UniProt O15296).
T6 sequence (O15296 whole entry): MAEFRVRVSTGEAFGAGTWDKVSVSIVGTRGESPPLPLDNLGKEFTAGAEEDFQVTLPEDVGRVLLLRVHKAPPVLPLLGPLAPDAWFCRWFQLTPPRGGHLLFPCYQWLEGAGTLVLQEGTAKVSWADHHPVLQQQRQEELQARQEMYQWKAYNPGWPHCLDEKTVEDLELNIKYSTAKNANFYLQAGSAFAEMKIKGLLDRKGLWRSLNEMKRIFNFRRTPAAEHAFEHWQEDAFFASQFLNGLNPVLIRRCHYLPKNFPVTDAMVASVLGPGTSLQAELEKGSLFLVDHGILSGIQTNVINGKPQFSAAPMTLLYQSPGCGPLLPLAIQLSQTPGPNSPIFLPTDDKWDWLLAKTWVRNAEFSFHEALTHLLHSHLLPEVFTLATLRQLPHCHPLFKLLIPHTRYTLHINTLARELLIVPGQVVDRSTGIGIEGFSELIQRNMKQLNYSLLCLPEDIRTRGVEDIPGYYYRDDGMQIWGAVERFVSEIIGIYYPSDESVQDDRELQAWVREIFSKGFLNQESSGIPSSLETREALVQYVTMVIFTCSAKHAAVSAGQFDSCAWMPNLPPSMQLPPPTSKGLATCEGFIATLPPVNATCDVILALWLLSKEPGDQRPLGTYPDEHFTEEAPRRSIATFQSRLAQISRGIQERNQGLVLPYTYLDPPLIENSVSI
As to the kind of experiment: Inhibition of N-terminal His6-tagged human epithelial 15-lipoxygenase-2 using arachidonic acid as substrate by UV-vis spectrometric analysis.

Assay [7] addresses T7, Polyunsaturated fatty acid lipoxygenase ALOX15 (Homo sapiens) (UniProt P16050).
T7 sequence (whole entry): T1 sequence (P16050 whole entry)
Nature of the assay: Inhibition of recombinant N-terminal His6-tagged human reticulocyte 12/15-lipoxygenase using arachidonic acid as substrate at 25 uM by UV-vis spectrometric analysis relative to control. Summed up: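 His6-tagged human 12/15-LOX, Ni-NTA purified, at 40 nM in 25 mM HEPES pH 7.5 with 0.01% Triton X-100 and 10 μM arachidonic acid, in a stirred cuvette at 22 °C. Diene formation was followed at 234 nm, and percent inhibition at 25 μM inhibitor was calculated against the DMSO control rate.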

pIC50: −log10 of the molar value. Activity calls are given as the source filed them. The rule behind the calls is not given here.

On to `N#Cc1nc(-c2cccc3ccccc23)oc1NC1CNC1`, for which, in assay [1], the negative logarithm of the IC50 (pIC50) was less than 4.40. Moreover, the inhibition entry in assay [2] was “Active”.

In the case of `CNc1oc(-c2cccc(Cl)c2Cl)nc1C#N`, the inhibition in assay [3] and in assay [4] was less than 10% each time.

In the case of `CNc1sc(-c2cccc3ccccc23)nc1C#N`, the pIC50 in assay [5] and in assay [6] was less than 4.30 throughout. The inhibition in assay [3] and in assay [4] was less than 10% throughout.

With `N#Cc1nc(-c2cccc3ccccc23)oc1NCc1ccccc1`, in assay [1], the pIC50 was less than 4.52. Besides, the Imax in assay [7] was less than 50%.

In the case of `CNc1nnc(-c2cccc3ccccc23)s1`, the negative logarithm of the IC50 (pIC50) in assay [1] was less than 4.40.

For `CNc1oc(-c2ccc3ccccc3c2)nc1C#N`, the Imax in assay [7] was less than 50%.

For the molecule `N#Cc1nc(-c2cccc3ccccc23)oc1NC1COC1`, in assay [1], the pIC50 was less than 4.60.

As for `CNc1nc(-c2cccc3ccccc23)ccc1C#N`, the pIC50 in assay [1] was less than 4.40.

`CNc1oc(-c2ccc(Cl)c(Cl)c2)nc1C#N`: the inhibition in assay [3] and in assay [4] was less than 10% in each case.

Consider `CNc1oc(-c2cccc3cnccc23)nc1C#N`, for which, in assay [7], the Imax is less than 50%.

With `CNc1oc(-c2cccc3ccccc23)nc1C(=O)OC`, the pIC50 in assay [1] was less than 4.40.

For the molecule `CNc1oc(-c2ccc(-c3ccccc3)cc2)nc1C#N`, in assay [2], the inhibition result was “Active”.

As to `N#Cc1nc(-c2cccc3ccccc23)oc1Nc1ccccc1`, the pIC50 in assay [1] is less than 4.52. In assay [7], the Imax was less than 50%.

For the molecule `CC(C)Nc1oc(-c2cccc3ccccc23)nc1C#N`, in assay [1], the pIC50 is less than 4.40.

Turning to `CNc1nc(C#N)c(-c2cccc3ccccc23)o1`, the pIC50 in assay [1] was less than 4.40. In assay [2], the inhibition entry is “inactive”.

Regarding `CNc1sc(-c2cccc3ccccc23)nc1C(=O)OC`, the Imax in assay [7] was less than 50%.

As to `CNc1oc(C2CCCC2)nc1C#N`, the pIC50 in assay [1] was less than 4.30.

The term pIC50 denotes the negative decadic logarithm of the IC50, by convention in mol/L. As a reminder, the inhibition is the share of the control response that was lost under treatment.

These data come from ChEMBL document CHEMBL3259653, “Potent and selective inhibitors of human reticulocyte 12/15-lipoxygenase as anti-stroke therapies” (J Med Chem, 2014).
